# From ChEMBL document CHEMBL4190216, “Asymmetric 1,5-diarylpenta-1,4-dien-3-ones: Antiproliferative activity in prostate epithelial cell models and pharmacokinetic studies” (Eur J Med Chem, 2017)
# What was measured:
# PC-3 [1] = test: Antiproliferative activity against human PC3 cells assessed as decrease in cell viability after 3 days by WST assay; type: functional, cell-based; conditions: PC-3, 72 h
# Procedure, shortened: (§1)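 Cells were seeded at 3,200 per well. PC-3 and LNCaP were grown in RPMI-1640 and DU-145 in EMEM, each with 10% FBS and 1% penicillin/streptomycin, at 37 °C and 5% CO2. Cells were exposed for 3 days to at least five concentrations, with DMSO as vehicle control. WST-1 reagent was then added for 3 h at 37 °C and absorbance read at 430 nm. IC50 came from linear inhibition, averaged over triplicates.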
# LNCaP [2] = test: Potency index, ratio of curcumin IC50 to test compound IC50 for human LNCAP cells; type: functional
# [3] = Antiproliferative activity against human LNCaP95 cells expressing androgen receptor splice variants assessed as decrease in cell viability after 5 days by trypan blue exclusion assay; type: functional, cell-based; conditions: LNCaP-95, 120 h
# PWR-1E = test: Potency index, ratio of curcumin IC50 to test compound IC50 for human PWR-1E cells expressing androgen receptor and PSA; type: functional
# PC-3 [4] = test: Induction of apoptosis in human PC3 cells assessed as late apoptotic/necrotic cells at 20 uM after 16 hrs by F2N12S/CYTOX AADvanced double staining-based flow cytometric method (reference value: 3%); type: functional
# [5] = Plasma concentration in Sprague-Dawley rat at 10 mg/kg administered via oral gavage measured at 1 hr by HPLC-MS/MS analysis; type: ADME, organism-based
# [6] = Plasma concentration in Sprague-Dawley rat at 10 mg/kg administered via oral gavage measured at 3 hrs by HPLC-MS/MS analysis; type: ADME, organism-based
# PC-3 [7] = test: Induction of apoptosis in human PC3 cells assessed as viable cells at 10 uM after 16 hrs by F2N12S/CYTOX AADvanced double staining-based flow cytometric method (reference value: 95%); type: functional; conditions: PC-3, 16 h, read-out: Activity
# PC-3 [8] = test: Induction of apoptosis in human PC3 cells assessed as viable cells at 5 uM after 16 hrs by F2N12S/CYTOX AADvanced double staining-based flow cytometric method (reference value: 95%); type: functional; conditions: PC-3, 16 h, read-out: Activity
# [9] = Drug metabolism in human liver microsomes assessed as (1Z,4E)-1-(1-sec-butyl-1H-imidazol-2-yl)-1-hydroxy-5-(2-methyl-4-(trifluoromethyl)thiazol-5-yl)penta-1,4-dien-3-one formation at 10 mM after 60 mins by UHPLC analysis; type: ADME, microsome
# Procedure, shortened: (§2)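 Pooled human liver microsomes in potassium phosphate buffer (pH 7.4) with NADPH solutions A and B were preincubated for 5 min at 37 °C. Compound was then added from a 10 mM stock (3 μL into 300 μL total) and incubated 60 min at 37 °C. Reactions were quenched with an equal volume of methanol and centrifuged (10,000 × g, 4 min, 4 °C). Supernatant went to UHPLC–high-resolution MS for metabolite identification.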
# PC-3 [10] = test: Induction of apoptosis in human PC3 cells assessed as early apoptotic cells at 5 uM after 16 hrs by F2N12S/CYTOX AADvanced double staining-based flow cytometric method (reference value: 2%); type: functional
# PC-3 [11] = test: Induction of apoptosis in human PC3 cells assessed as viable cells at 15 uM after 16 hrs by F2N12S/CYTOX AADvanced double staining-based flow cytometric method (reference value: 95%); type: functional; conditions: PC-3, 16 h, read-out: Activity
# PC-3 [12] = test: Induction of apoptosis in human PC3 cells assessed as viable cells at 30 uM after 16 hrs by F2N12S/CYTOX AADvanced double staining-based flow cytometric method (reference value: 95%); type: functional; conditions: PC-3, 16 h, read-out: Activity
# PC-3 [13] = test: Induction of apoptosis in human PC3 cells assessed as viable cells at 40 uM after 16 hrs by F2N12S/CYTOX AADvanced double staining-based flow cytometric method (reference value: 95%); type: functional; conditions: PC-3, 16 h, read-out: Activity
# Rattus norvegicus = test: Acute toxicity in Sprague-Dawley rat at 10 mg/kg administered via oral gavage; type: organism-based; conditions: in vivo
# Procedure, shortened: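 Male Sprague-Dawley rats (250–300 g, n = 4) each received a single 10 mg/kg oral gavage dose. The vehicle was 5% DMSO, 40% polyethylene glycol 400 and 55% saline. Blood was drawn from the lateral tail vein at 1, 3, 6 and 24 h for plasma drug levels. Toxicity was scored as observed deaths after dosing.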
# PC-3 [14] = test: Induction of apoptosis in human PC3 cells assessed as late apoptotic/necrotic cells at 5 uM after 16 hrs by F2N12S/CYTOX AADvanced double staining-based flow cytometric method (reference value: 3%); type: functional
# PC-3 [15] = test: Induction of apoptosis in human PC3 cells assessed as late apoptotic/necrotic cells at 30 uM after 16 hrs by F2N12S/CYTOX AADvanced double staining-based flow cytometric method (reference value: 3%); type: functional
# [16] = Retention time of the compound; type: physicochemical
# [17] = Plasma concentration in Sprague-Dawley rat at 10 mg/kg administered via oral gavage measured after 1 day by HPLC-MS/MS analysis; type: ADME, organism-based
# [18] = Tmax in Sprague-Dawley rat at 10 mg/kg administered via oral gavage by HPLC-MS/MS analysis; type: ADME, organism-based; conditions: in vivo
# [19] = Cmax in Sprague-Dawley rat at 10 mg/kg administered via oral gavage by HPLC-MS/MS analysis; type: ADME, organism-based; design: dose 10 mg/kg, route oral; conditions: in vivo
# PC-3 [20] = test: Induction of apoptosis in human PC3 cells assessed as viable cells at 20 uM after 16 hrs by F2N12S/CYTOX AADvanced double staining-based flow cytometric method (reference value: 95%); type: functional; conditions: PC-3, 16 h, read-out: Activity
# PC-3 [21] = test: Induction of apoptosis in human PC3 cells assessed as early apoptotic cells at 15 uM after 16 hrs by F2N12S/CYTOX AADvanced double staining-based flow cytometric method (reference value: 2%); type: functional
# PC-3 [22] = test: Cell cycle arrest in human PC3 cells assessed as accumulation at G2 phase at 5 uM after 16 hrs by propidium iodide staining-based flow cytometric method (reference value: 25 to 28%); type: functional
# [23] = Plasma concentration in Sprague-Dawley rat at 10 mg/kg administered via oral gavage measured at 6 hrs by HPLC-MS/MS analysis; type: ADME, organism-based
# PC-3 [24] = test: Potency index, ratio of curcumin IC50 to test compound IC50 for human PC3 cells; type: functional
# PC-3 [25] = test: Cell cycle arrest in human PC3 cells assessed as accumulation at G0/G1 phase at 5 uM after 24 hrs by propidium iodide staining-based flow cytometric method (reference value: 59 to 62%); type: functional
# PC-3 [26] = test: Induction of apoptosis in human PC3 cells assessed as late apoptotic/necrotic cells at 15 uM after 16 hrs by F2N12S/CYTOX AADvanced double staining-based flow cytometric method (reference value: 3%); type: functional
# LNCaP [27] = test: Antiproliferative activity against human LNCAP cells assessed as decrease in cell viability after 3 days by WST assay; type: functional, cell-based; conditions: 72 h; procedure, shortened: as §1
# PC-3 [28] = test: Induction of apoptosis in human PC3 cells assessed as early apoptotic cells at 40 uM after 16 hrs by F2N12S/CYTOX AADvanced double staining-based flow cytometric method (reference value: 2%); type: functional
# [29] = Drug metabolism in human liver microsomes assessed as (1E,4E)-1-(1-sec-butyl-4-hydroxy-1H-imidazol-2-yl)-5-(2-methyl-4-(trifluoromethyl)thiazol-5-yl)penta-1,4-dien-3-one formation at 10 mM after 60 mins by UHPLC analysis; type: ADME, microsome; procedure, shortened: as §2
# PC-3 [30] = test: Induction of apoptosis in human PC3 cells assessed as late apoptotic/necrotic cells at 10 uM after 16 hrs by F2N12S/CYTOX AADvanced double staining-based flow cytometric method (reference value: 3%); type: functional
smiles,measurement,setting,value
CCC(C)n1ccnc1/C=C/C(=O)/C=C/c1sc(C)nc1C(F)(F)F (configuration not stated),IC50,PC-3 [1],230 nM
same,Ratio IC50,LNCaP [2],62
same,IC50,[3],370 nM
same,Ratio IC50,PWR-1E,81
same,Activity,PC-3 [4],23%
same,concentration at 1 h,[5],361 ng/mL
same,concentration at 3 h,[6],672 ng/mL
same,viability at 10 µM,PC-3 [7],49%
same,viability at 5 µM,PC-3 [8],50%
same,Drug metabolism,[9],Metabolite_Detected
same,Activity,PC-3 [10],11%
same,viability at 15 µM,PC-3 [11],54%
same,viability at 30 µM,PC-3 [12],34%
same,viability at 40 µM,PC-3 [13],22%
same,Activity,Rattus norvegicus,Non-Toxic
same,Activity,PC-3 [14],39%
same,Activity,PC-3 [15],46%
same,Retention_time,[16],4.35 min
same,concentration at 24 h,[17],230 ng/mL
same,Tmax,[18],6 h
same,Cmax,[19],5.27 µM
same,viability at 20 µM,PC-3 [20],51%
same,Activity,PC-3 [21],13%
same,Activity,PC-3 [22],18%
same,concentration at 6 h,[23],1940 ng/mL
same,Ratio IC50,PC-3 [24],110
same,Activity,PC-3 [25],66%
same,Activity,PC-3 [26],33%
same,IC50,LNCaP [27],220 nM
same,Activity,PC-3 [28],25%
same,Drug metabolism,[29],Metabolite_Detected
same,Activity,PC-3 [30],37%
